# Screens: PubChem BioAssay, The Scripps Research Institute Molecular Screening Center
# This is a sample that favours compounds with a hit; in the whole collection about 1.5% have one here.
# MsrA act – activates bovine MsrA enzyme. AID 602163. purified bovine MsrA, absorbance read-out. activation, % at 10.6 µM. 360,000 compounds, 0.3% hits; in the data active means activation above about 7.5%;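 further: 0% = vehicle and 100% = reference activator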
# proCasp7 act – counter-screen: procaspase-7 (human) activation. P55210. recombinant procaspase-7, Ac-DEVD-pNA absorbance 405 nm; D23A/D198A/D206A triple mutant, cannot self-cleave; scale: DMSO 0, 5 µM enzyme 100. activation, % at 8.5 µM. 330,000 compounds, 0.093% hits. AID 463210;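 active means percent activation above the screen-wide mean plus 3 SD, cut at about 25% in these data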
#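 Replicates: singlicate. Assay system: Procaspase-7 triple mutant (PC-7 D3A). Signal: 405 nm absorbance of p-nitroaniline. Times: 1 h preincubation, 2 h reaction. Buffer or medium: Zinc-free HEPES pH 7.4 with 300 mM NaCl, 0.01% Triton X-100. Also added: DEVD-pNA substrate. Benchmarks: DMSO wells as 0%, DMSO with 5 µM added PC-7 as 100%.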
# MsrA inh – inhibitors of bovine MsrA. purified bovine MsrA, absorbance read-out. inhibition, % at 15.5 µM. 360,000 compounds, 0.75% hits. AID 651718; in the data active means inhibition above about 4.5%;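 further: 0% = vehicle wells with enzyme and 100% = reference inhibitor wells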
# Tb MetRS inh – Trypanosoma brucei MetRS inhibition. purified T. brucei MetRS, ATP depletion, Kinase-Glo luminescence. inhibition, % at 11.9 µM. AID 624268. 360,000 compounds, 0.4% hits;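 active means inhibition above a per-plate cutoff of the control wells' mean inhibition plus 3 SD, cut at about 5.5% in these data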;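 further: 0% = DMSO wells median and 100% = median of wells with control inhibitor compound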
#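 Measured by: Kinase-Glo luciferase luminescence reporting remaining unconsumed ATP. Material: purified T. brucei MetRS enzyme. Doses: 11.9 µM compound single dose, 0.9% DMSO. Medium: HEPES buffer containing pyrophosphatase, BSA, spermine, DTT. Times: 15 min preincubation, 2 h reaction, all 25 °C. Reagent: methionine, ATP and bulk E. coli tRNA.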
# proCasp3 act – procaspase-3 (human) activation; recombinant procaspase-3 D3A, Ac-DEVD-pNA absorbance 405 nm; activation, % at 8.5 µM; P42574; 330,000 compounds, 0.11% hits;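 active means activation above the mean of all tested compounds plus 3 SD, cut at about 21% in these data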;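 further: 0% = DMSO alone and 100% = DMSO wells spiked with extra 5 µM PC-3 D3A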
# Target sequence (P42574 whole entry D9A/D28A/D175A): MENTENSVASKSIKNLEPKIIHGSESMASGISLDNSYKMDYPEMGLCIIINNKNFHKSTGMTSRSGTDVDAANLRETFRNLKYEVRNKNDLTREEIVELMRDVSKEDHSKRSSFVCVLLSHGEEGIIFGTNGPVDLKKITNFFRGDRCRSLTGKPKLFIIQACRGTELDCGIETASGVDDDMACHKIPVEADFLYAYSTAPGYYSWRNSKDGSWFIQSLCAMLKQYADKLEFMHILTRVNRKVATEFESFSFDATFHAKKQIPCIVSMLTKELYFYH
#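 Assay system: Procaspase-3 D3A mutant, all three cleavage aspartates alanine. Buffer or medium: Zinc-free HEPES saline buffer with Triton X-100. Times: 1 h compound preincubation, 2 h substrate hydrolysis at 25 °C. Measured by: 405 nm absorbance of p-nitroaniline, reads at 0 and 120 min. Read-out basis: percent activation relative to control range. Replicates: singlicate.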
# TbMetRS confirm – Trypanosoma brucei MetRS inhibition confirmed; AID 624412; 1,400 compounds, 93% hits; T. brucei MetRS enzyme, luminescence (ATP depletion); shares compounds with Tb MetRS inh; inhibition, % at 11.9 µM; in the data active means inhibition above about 7%
# Jurkat tox – Jurkat T cell cytotoxicity for MetRS hits; shares compounds with Tb MetRS inh; Jurkat cells viability, ATP luminescence; inhibition, % at 8.3 µM; 1,400 compounds, 12% hits; AID 624413; in the data active means inhibition above about 15%;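 further: 0% = vehicle and 100% = reference inhibitor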
# TbMetRS FP orth – T. brucei MetRS inhibition, orthogonal assay; AID 651607; inhibition, % at 11.9 µM; purified T. brucei MetRS, fluorescence polarization; 1,400 compounds, 44% hits; shares compounds with Tb MetRS inh; in the data active means inhibition above about 17%;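 further: 0% = vehicle wells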
# Starred values were filed as active, the others as inactive; x = no result shown.
SMILES,MsrA act,proCasp7 act,MsrA inh,Tb MetRS inh,proCasp3 act,TbMetRS confirm,Jurkat tox,TbMetRS FP orth
O=C(CSc1ccccn1)N/N=C/c1ccccc1[N+](=O)[O-],-3,-6,1,1,1,x,x,x
O=C(NNC(=O)c1cc(-c2ccc(Cl)cc2Cl)nc2ccccc12)Nc1ccccc1,-6,-5,1,39*,2,95*,1,80*
Cc1ccc(C)c(S(=O)(=O)N/N=C/c2ccc(F)cc2)c1,-4,-7,0,0,-2,x,x,x
O=C(CN1CCCc2ccccc21)Nc1cccc(S(=O)(=O)N2CCOCC2)c1,-6,x,1,6.7*,x,12*,4,12
CN(C)CCCN1CC(=O)N2CCc3ccc(Br)cc3C2CC1=O (centres undefined),x,x,-1,x,x,x,x,x
COC(=O)C1=C(C)N(C)C(=NCc2ccc(OC)cc2)NC1c1ccc(F)cc1 (centres undefined),x,x,1,x,x,x,x,x
O=C(Cc1ccc(Cl)cc1)Nc1cc(S(=O)(=O)N2CCOCC2)ccc1N1CCCC1,-4,-4,0,39*,4,52*,-1,28*
Cc1cc(NS(=O)(=O)c2ccc(NC(=O)Nc3ccccc3)cc2)no1,-5,5,-1,8.4*,-6,16*,5,-4
O=C1CCCCC1CCS(=O)(=O)NCc1ccccc1 (centres undefined),x,x,-1,x,x,x,x,x
Cc1[nH]c2ccccc2c1C(=O)C(=O)N1CC=C(c2ccccc2)CC1,-2,3,1,9.1*,1,13*,10,1
COc1ccc(OCCCC(=O)NCCc2nc3ccccc3[nH]2)cc1,-9,2,2,48*,1,70*,-3,32*
O=C(O)c1cccc(Cn2c(Cl)c(/C=N/NC(=O)c3cccc(O)c3)sc2=O)c1,-11,-3,4,0,1,x,x,x
COc1ccc(C2=NS(=O)(=O)N(C)C(C(=O)NCc3ccccn3)=C2)cc1OC,-2,-3,2,-1,3,x,x,x
COc1ccc(/C=N/NC(=O)c2cc(O)c(O)c(O)c2)cc1Cn1cc([N+](=O)[O-])cn1,-5,x,2,5.6*,x,13*,2,9
Cc1nc(NC(=O)CSc2ccc(-c3nc4ccccc4[nH]3)cn2)sc1C,-4,0,1,19*,-5,36*,12,11
Cc1cccc(NC(=O)c2ccc(-n3cncn3)c([N+](=O)[O-])c2)c1,1,8,1,20*,-6,57*,-1,29*
Cc1ccc2nc(C3CCCN(C(=O)NCc4ccccc4)C3)[nH]c2c1 (centres undefined),-2,-1,2,15*,3,23*,-3,9
N#C/C(=C\c1cccnc1)c1ccc([N+](=O)[O-])cc1,5,5,4,-1,3,x,x,x
C[C@@H]1ON(C)[C@H]2C[C@H]3c4[nH]c5c(-c6ccccc6F)cccc5c4CCN3C(=O)[C@@H]12,x,x,-1,x,x,x,x,x
Cc1ccc(N2N=C(c3ccc(F)cc3)CC2c2ccco2)cc1 (centres undefined),-2,-8,-1,0,-13,x,x,x
CCOc1cc(/C=C2\SC(=O)N=C2N)ccc1O,-4,-14,2,32*,-18,44*,14,19*
O=C(Nc1ccccc1)c1ccc(Cn2cc(C(F)(F)F)ccc2=O)cc1,0,10,-2,0,-5,x,x,x
Cc1c(COC(=O)NC(C)C)c(COC(=O)NC(C)C)c2n1CS(=O)(=O)C2,x,x,0,x,x,x,x,x
C[C@H](O)[C@@H]1C(=O)N2CCc3c([nH]c4c(-c5ccccc5)cccc34)[C@@H]2C[C@@H]1N(C)C(=O)c1ccco1,x,x,1,x,x,x,x,x
O=C(NCc1nc2ccccc2[nH]1)C1=C[C@H](c2coc3ccccc3c2=O)C[C@H](OCCCCO)O1,-7,-4,-1,17*,0,53*,-3,18*
CC(C)C[C@@H](NC(=O)OC(C)(C)C)C(=O)N1O[C@]23C=C[C@]14C[C@@H](O)CC[C@]4(C)C2CC[C@]1(C)[C@@H]([C@H](C)/C=C/[C@H](C)C(C)C)CC[C@H]13 (some centres undefined),x,x,0,x,x,x,x,x
